Data: ChEMBL document CHEMBL3046066, “Synthesis of new fluorinated Tebufenpyrad analogs with acaricidal activity through regioselective pyrazole formation” (2008)
Activity calls are given as the source filed them. The rule behind the calls is not given here.

Columns and labels:
Tetranychus urticae [1] = assay: Acaricidal activity against Tetranychus urticae (two-spotted spider mite) assessed as fertility inhibition at 0.16 g/L measured after 6 days; format: functional; settings: 144 h
Outline: (§1)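 Each compound was applied as a solution, with active-principle concentration in the assay of 5 g/L (preliminary screen) or 0.16 g/L. Adulticide effect (% adult mortality) and fertility inhibition (%) were scored 24 h, 4 days and 6 days after application.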

Tetranychus urticae [2] = assay: Acaricidal activity against Tetranychus urticae (two-spotted spider mite) assessed as fertility inhibition at 5 g/L measured after 24 hr; format: functional; outline: as §1
Tetranychus urticae [3] = assay: Acaricidal activity against Tetranychus urticae (two-spotted spider mite) assessed as mortality at 5 g/L measured after 4 days; format: functional; settings: 96 h; outline: as §1
Tetranychus urticae [4] = assay: Acaricidal activity against Tetranychus urticae (two-spotted spider mite) assessed as fertility inhibition at 0.16 g/L measured after 4 days; format: functional; settings: 96 h; outline: as §1
Tetranychus urticae [5] = assay: Acaricidal activity against Tetranychus urticae (two-spotted spider mite) assessed as fertility inhibition at 0.16 g/L measured after 24 hr; format: functional; outline: as §1
Tetranychus urticae [6] = assay: Acaricidal activity against Tetranychus urticae (two-spotted spider mite) assessed as mortality at 0.16 g/L measured after 6 days; format: functional; settings: 144 h; outline: as §1
Tetranychus urticae [7] = assay: Acaricidal activity against Tetranychus urticae (two-spotted spider mite) assessed as mortality at 0.16 g/L measured after 4 days; format: functional; settings: 96 h; outline: as §1
Tetranychus urticae [8] = assay: Acaricidal activity against Tetranychus urticae (two-spotted spider mite) assessed as fertility inhibition at 5 g/L measured after 4 days; format: functional; settings: 96 h; outline: as §1
Tetranychus urticae [9] = assay: Acaricidal activity against Tetranychus urticae (two-spotted spider mite) assessed as fertility inhibition at 5 g/L measured after 6 days; format: functional; settings: 144 h; outline: as §1
Tetranychus urticae [10] = assay: Acaricidal activity against Tetranychus urticae (two-spotted spider mite) assessed as mortality at 5 g/L measured after 6 days; format: functional; settings: 144 h; outline: as §1
Tetranychus urticae [11] = assay: Acaricidal activity against Tetranychus urticae (two-spotted spider mite) assessed as mortality at 0.16 g/L measured after 24 hr; format: functional; outline: as §1
Tetranychus urticae [12] = assay: Acaricidal activity against Tetranychus urticae (two-spotted spider mite) assessed as mortality at 5 g/L measured after 24 hr; format: functional; outline: as §1
Tetranychus urticae [13] = assay: Acaricidal activity against Tetranychus urticae (two-spotted spider mite) assessed as mortality at 1.5 g/L measured first 4 days; format: functional, organism-based
Outline: (§2)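 Solutions at 1.50, 0.67 and 0.16 g/L were applied for a lower-concentration follow-up to the 5 g/L screen. Adult mortality (%) was scored over time after application, including within the first 24 h.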

Tetranychus urticae [14] = assay: Acaricidal activity against Tetranychus urticae (two-spotted spider mite) assessed as mortality at 1.5 g/L measured within 24 hr; format: functional; outline: as §2
Tetranychus urticae [15] = assay: Acaricidal activity against Tetranychus urticae (two-spotted spider mite) assessed as mortality at 0.67 g/L measured within 24 hr; format: functional; outline: as §2

SMILES	inhibition at 160 µg/mL (Tetranychus urticae [1]) [%]	inhibition at 5000 µg/mL (Tetranychus urticae [2]) [%]	mortality at 5000 µg/mL (Tetranychus urticae [3]) [%]	inhibition at 160 µg/mL (Tetranychus urticae [4]) [%]	inhibition at 160 µg/mL (Tetranychus urticae [5]) [%]	mortality at 160 µg/mL (Tetranychus urticae [6]) [%]	mortality at 160 µg/mL (Tetranychus urticae [7]) [%]	inhibition at 5000 µg/mL (Tetranychus urticae [8]) [%]	inhibition at 5000 µg/mL (Tetranychus urticae [9]) [%]	mortality at 5000 µg/mL (Tetranychus urticae [10]) [%]	mortality at 160 µg/mL (Tetranychus urticae [11]) [%]	mortality at 5000 µg/mL (Tetranychus urticae [12]) [%]	Activity (Tetranychus urticae [13])	mortality at 1500 µg/mL (Tetranychus urticae [14]) [%]	mortality at 670 µg/mL (Tetranychus urticae [15]) [%]
CC(F)c1cc(C(=O)NCc2ccc(C(C)(C)C)cc2)n(C)n1 (stereo not given)	94	100	70	91	68	10	10	96	100	80	16	70	–	–	–
CC(F)c1nn(C)c(C(=O)NCc2ccc(C(C)(C)C)cc2)c1Cl (stereo not given)	96	100	75	95	95	66	44	100	100	100	48	70	Active	–	–
Cn1nc(CC(F)F)c(Cl)c1C(=O)NCc1ccc(C(C)(C)C)cc1	100	100	100	100	100	75	71	100	100	100	80	100	Active	100	–
Cn1nc(CCF)c(Cl)c1C(=O)NCc1ccc(C(C)(C)C)cc1	100	100	100	100	100	100	100	100	100	100	96	100	Active	100	96
CCc1nn(C)c(C(=O)NCc2ccc(C(C)(C)C)cc2)c1Cl [TEBUFENPYRAD]	100	100	100	100	84	100	100	100	100	100	92	100	–	–	–
Cn1nc(CC(F)(F)F)c(Cl)c1C(=O)NCc1ccc(C(C)(C)C)cc1	–	97	30	–	–	–	–	98	98	70	–	25	–	–	–
Cn1nc(C(F)C(F)(F)F)c(Cl)c1C(=O)NCc1ccc(C(C)(C)C)cc1 (stereo not given)	–	53	10	–	–	–	–	60	65	60	–	10	–	–	–
Cn1nc(CC(F)F)cc1C(=O)NCc1ccc(C(C)(C)C)cc1	98	100	100	100	96	10	14	100	100	100	59	100	–	–	–
